The record followed here is ChEMBL document CHEMBL4765315, “Discovery of IAP-recruiting BCL-X PROTACs as potent degraders across multiple cancer cell lines” (Eur J Med Chem, 2020).

Each structure is given as a SMILES string. Activity calls are given as the source filed them. No cut-off for these calls is given here.

In test [1] the test system is Bcl-2-like protein 1/E3 ubiquitin-protein ligase XIAP (Homo sapiens). In words: Protac activity at BCL-XL/XIAP E3 ligase in human MyLa1929 cells assessed as degradation of BCL-XL by measuring remaining protein at 500 nM measured after 16 hrs by Western blot analysis (reference value: 100%).
Test [2] in a line: Antiproliferative activity against human MyLa1929 cells assessed as cell viability measured after 72 hrs by MTS assay. It is filed as functional, cell-based. The method, boiled down:
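MTS tetrazolium read-out of viability after 72 h continuous exposure. MyLa 1929 seeded at 1×10^5 cells per well; EC50/IC50 fitted from concentration–response curves. For MyLa 1929, values are means of at least two independent experiments.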

Test [3] can be described thus: Selectivity ratio of IC50 for human platelets to IC50 for human MyLa1929 cells. Summed up:
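Platelets were isolated from platelet-rich plasma in acid citrate buffer with PGE1 (1 µM) and apyrase (0.2 units/mL) at final concentration. They were adjusted to 2 × 10^8/mL in HEPES Tyrode's buffer with 10% FBS, PGE1 and apyrase, then treated for 48 h and read by MTS. MyLa 1929 cells (1×10^5 per well) were treated for 72 h and read by MTS, with IC50 from at least two independent experiments. The ratio is platelet IC50 over MyLa 1929 IC50.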

The subject of a further test is WI-38. In words: Cytotoxicity against human WI-38 cells assessed as cell viability measured after 72 hrs by MTS assay. The settings on record: WI-38, 72 h. It is filed as cell-based.
The subject of another test is Platelet. The test is described as follows: Cytotoxicity against human platelet assessed as cell viability measured after 48 hrs by MTS assay. A general note: Formazan colour is commonly taken as a measure of viable cells.
A further test has as its system MOLT-4. The test is described as follows: Antiproliferative activity against human MOLT-4 cells assessed as cell viability measured after 72 hrs by MTS assay. The class given is functional, cell-based.
Test [4] has as its target Protein cereblon/Bcl-2-like protein 1 (Homo sapiens) (UniProt Q07817+Q96SW2). In words: Protac activity at BCL-XL/CRBN in human MyLa1929 cells assessed as degradation of BCL-XL at 0.01 to 3 uM measured after 16 hrs by western blot analysis. It is filed as cell-based. The settings on record: dose 0.01-3 µM. Summed up: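 MyLa 1929 cells treated 16 h with compound (single 500 nM or concentration series), then harvested for immunoblot. Membranes blocked in 5% milk/TBS-Tween, primary antibody overnight at 4 °C, HRP secondary, ECL detection. BCL-XL band normalized to β-actin by densitometry; reported as % protein remaining versus vehicle.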

Where [5] appears, read: Homo sapiens, MyLa1929, 72 h, read-out: IC50.

Sequence of Protein cereblon/Bcl-2-like protein 1 (Homo sapiens) (Q07817 whole entry, looked up): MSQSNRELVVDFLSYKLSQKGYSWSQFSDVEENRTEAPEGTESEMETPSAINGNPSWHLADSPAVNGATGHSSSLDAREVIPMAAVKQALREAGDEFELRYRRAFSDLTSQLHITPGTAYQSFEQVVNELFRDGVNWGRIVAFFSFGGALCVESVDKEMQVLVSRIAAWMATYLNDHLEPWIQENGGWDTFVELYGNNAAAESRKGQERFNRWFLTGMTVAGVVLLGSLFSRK
Sequence of Protein cereblon/Bcl-2-like protein 1 (Homo sapiens) (Q96SW2 whole entry, looked up): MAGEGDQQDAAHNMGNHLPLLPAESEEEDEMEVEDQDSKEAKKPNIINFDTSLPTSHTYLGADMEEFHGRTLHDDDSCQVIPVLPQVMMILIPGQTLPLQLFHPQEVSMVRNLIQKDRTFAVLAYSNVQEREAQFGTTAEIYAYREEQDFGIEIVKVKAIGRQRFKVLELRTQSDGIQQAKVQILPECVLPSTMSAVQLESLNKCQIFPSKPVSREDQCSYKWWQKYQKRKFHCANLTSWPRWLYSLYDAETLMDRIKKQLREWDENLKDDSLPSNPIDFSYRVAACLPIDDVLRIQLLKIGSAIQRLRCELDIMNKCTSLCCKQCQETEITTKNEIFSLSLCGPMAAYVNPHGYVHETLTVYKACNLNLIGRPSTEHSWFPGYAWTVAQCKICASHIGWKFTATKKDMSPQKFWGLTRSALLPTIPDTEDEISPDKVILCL

For the compound `CN[C@@H](C)C(=O)N[C@@H](C(=O)N1CCC[C@H]1c1nc(C(=O)c2cccc(OCCOCCOCc3cn(CCCC(=O)N4CCN(CC[C@H](CSc5ccccc5)Nc5ccc(S(=O)(=O)NC(=O)c6ccc(N7CCN(CC8=C(c9ccc(Cl)cc9)CCC(C)(C)C8)CC7)cc6)cc5S(=O)(=O)C(F)(F)F)CC4)nn3)c2)cs1)C1CCCCC1`, in test [1], the Remaining BCL-XL protein was 31%. In addition, in test [2] (setting [5]), the half-maximal inhibitory concentration (IC50) was determined as 157 nM.

Regarding `CN[C@@H](C)C(=O)N[C@H]1CCO[C@H]2CC(C)(C)[C@@H](C(=O)N[C@@H]3CCCc4cc(O)ccc43)N2C1=O`, the half-inhibitory concentration (IC50) in test [2] (setting [5]) is above 10000 nM.

Regarding `CC1(C)CCC(c2ccc(Cl)cc2)=C(CN2CCN(c3ccc(C(=O)NS(=O)(=O)c4ccc(N[C@H](CCN5CCOCC5)CSc5ccccc5)c(S(=O)(=O)C(F)(F)F)c4)cc3)CC2)C1` [NAVITOCLAX], the “Ratio IC50” value in test [3] is listed as 137. Moreover, the concentration for half-maximal inhibition (IC50) amounted to 8060 nM in the test with WI-38, 189 nM in the test with Platelet and 50 nM in test [2] (setting [5]).

Take `CN[C@@H](C)C(=O)N[C@@H](C(=O)N1CCC[C@H]1c1nc(C(=O)c2cccc(OCCOCCOCC(=O)N3CCN(CC[C@H](CSc4ccccc4)Nc4ccc(S(=O)(=O)NC(=O)c5ccc(N6CCN(CC7=C(c8ccc(Cl)cc8)CCC(C)(C)C7)CC6)cc5)cc4S(=O)(=O)C(F)(F)F)CC3)c2)cs1)C1CCCCC1`: in test [1], the Remaining BCL-XL protein was determined as 60%. The concentration for half-maximal inhibition (IC50) in test [2] (setting [5]) was determined as 143 nM.

Take `CN[C@@H](C)C(=O)N[C@@H](C(=O)N1CCC[C@H]1c1nc(C(=O)c2cccc(OCCCCCC(=O)N3CCN(CC[C@H](CSc4ccccc4)Nc4ccc(S(=O)(=O)NC(=O)c5ccc(N6CCN(CC7=C(c8ccc(Cl)cc8)CCC(C)(C)C7)CC6)cc5)cc4S(=O)(=O)C(F)(F)F)CC3)c2)cs1)C1CCCCC1`: in test [1], the Remaining BCL-XL protein was determined as 104%. Also, the IC50 in test [2] (setting [5]) was above 10000 nM.

Consider `CN[C@@H](C)C(=O)N[C@@H](C(=O)N1CCC[C@H]1c1nc(C(=O)c2cccc(OCCCCC(=O)N3CCN(CC[C@H](CSc4ccccc4)Nc4ccc(S(=O)(=O)NC(=O)c5ccc(N6CCN(CC7=C(c8ccc(Cl)cc8)CCC(C)(C)C7)CC6)cc5)cc4S(=O)(=O)C(F)(F)F)CC3)c2)cs1)C1CCCCC1`, for which the Remaining BCL-XL protein in test [1] turned out to be 80%. The IC50 in test [2] (setting [5]) was found to be 1960 nM.

As to `CN(CCOCCOCCOCCNc1cccc2c1C(=O)N(C1CCC(=O)NC1=O)C2=O)CC[C@H](CSc1ccccc1)Nc1ccc(S(=O)(=O)NC(=O)c2ccc(N3CCN(CC4=C(c5ccc(Cl)cc5)CCC(C)(C)C4)CC3)cc2)cc1S(=O)(=O)C(F)(F)F` (stereo partly specified), the result in the test with MOLT-4 was Active. The concentration for half-maximal inhibition (IC50) result in test [2] (myla1929) was “Active”.

Regarding `CN[C@@H](C)C(=O)N[C@@H](C(=O)N1CCC[C@H]1c1nc(C(=O)c2cccc(OCCCC(=O)N3CCN(CC[C@H](CSc4ccccc4)Nc4ccc(S(=O)(=O)NC(=O)c5ccc(N6CCN(CC7=C(c8ccc(Cl)cc8)CCC(C)(C)C7)CC6)cc5)cc4S(=O)(=O)C(F)(F)F)CC3)c2)cs1)C1CCCCC1`, the Remaining BCL-XL protein in test [1] was 55%. Moreover, the concentration for half-maximal inhibition (IC50) in test [2] (setting [5]) stood at 997 nM.

On to `CN[C@@H](C)C(=O)N[C@@H](C(=O)N1CCC[C@H]1c1nc(C(=O)c2cccc(OCCOCCOCCOCc3cn(CCCC(=O)N4CCN(CC[C@H](CSc5ccccc5)Nc5ccc(S(=O)(=O)NC(=O)c6ccc(N7CCN(CC8=C(c9ccc(Cl)cc9)CCC(C)(C)C8)CC7)cc6)cc5S(=O)(=O)C(F)(F)F)CC4)nn3)c2)cs1)C1CCCCC1`, for which, in test [1], the Remaining BCL-XL protein stood at 59%. For the same compound, the IC50 in test [2] (setting [5]) turned out to be 147 nM.

With `O=C1CCC(N2C(=O)c3cccc(NCCOCCOCc4cn(CCCC(=O)N5CCN(CC#Cc6ccc(OCCCc7sc(N8CCc9cccc(C(=O)Nc%10nc%11ccccc%11s%10)c9C8)nc7C(=O)O)c(F)c6)CC5)nn4)c3C2=O)C(=O)N1` (stereo unspecified), the result (in the test with MOLT-4; in test [4]) was Active. Moreover, the half-inhibitory concentration (IC50) result in test [2] (myla1929) was “Active”.

Consider `CN[C@@H](C)C(=O)N[C@@H](C(=O)N1CCC[C@H]1c1nc(C(=O)c2cccc(OCCOCCOCCOCCOCC(=O)N3CCN(CC[C@H](CSc4ccccc4)Nc4ccc(S(=O)(=O)NC(=O)c5ccc(N6CCN(CC7=C(c8ccc(Cl)cc8)CCC(C)(C)C7)CC6)cc5)cc4S(=O)(=O)C(F)(F)F)CC3)c2)cs1)C1CCCCC1`, for which the Remaining BCL-XL protein in test [1] was found to be 29%. The half-maximal inhibitory concentration (IC50) in test [2] (setting [5]) was 75 nM.

Turning to `CN[C@@H](C)C(=O)N[C@@H](C(=O)N1CCC[C@H]1c1nc(C(=O)c2cccc(OCCCCCCC(=O)N3CCN(CC[C@H](CSc4ccccc4)Nc4ccc(S(=O)(=O)NC(=O)c5ccc(N6CCN(CC7=C(c8ccc(Cl)cc8)CCC(C)(C)C7)CC6)cc5)cc4S(=O)(=O)C(F)(F)F)CC3)c2)cs1)C1CCCCC1`, the Remaining BCL-XL protein in test [1] came to 108%. The IC50 in test [2] (setting [5]) was above 10000 nM.

The IC50 is the midpoint of a concentration-inhibition curve.
